Experimental data published in the EternaBench riboswitch data.

Tested on: MS2 coat protein
Assay: apparent Kd, MS2 coat protein; higher = weaker binding; RNA-MaP array; FMN 200 µM where present
Outline: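 SNAP-549-labelled MS2 coat protein, doubled from 0.7 or 1.5 nM to 3 µM, was titrated over designs transcribed by stalled E. coli RNA polymerase on Illumina sequencing-chip clusters. Titrations were run without and then with constant ligand in 100 mM Tris-HCl pH 7.5, 80 mM KCl, 4 mM MgCl2, BSA, DTT, yeast tRNA and Tween-20. The apparent Kd is the median of filtered per-cluster fits to green signal normalised to red-channel RNA signal and control-cluster median Fmax.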

[1] = designed as: ON switch for flavin mononucleotide, no ligand
[2] = ligand present: flavin mononucleotide, designed as: ON switch for flavin mononucleotide
[3] = designed as: OFF switch for flavin mononucleotide, no ligand
[4] = ligand present: flavin mononucleotide, designed as: OFF switch for flavin mononucleotide

| Sequence | apparent Kd [1] [µM] | apparent Kd [2] [µM] | apparent Kd [3] [µM] | apparent Kd [4] [µM] |
| --- | --- | --- | --- | --- |
| AGGUCAACCACAGGAUAUGGCUAGCAUAGCUAGCCAGAAGGGUGGUCGUUGCCAUGUACAUACAUGAGGAUCACCCAUGUAUCC | 0.179 | 0.0547 | – | – |
| AGGUCGGGAUAAGGGCAUUCGACUCAGGAUAUGGGAGGUUUACAUGAGGAUCACCCAUGUUUCACCCAGAAGGGAGUUCAAACU | 0.00759 | 0.00584 | – | – |
| AGGUGUAGAGGAUAUUUAUUCUUCCACAUGAGGAUCACCCAUGUCCCGGUCACCAGGGACGGAGAAGGCUACACCA | – | – | 0.077 | 0.0883 |
| AGUAAAGGCCUGAGGUGUCCGAACAUGAGGAUCACCCAUGUAGAGGAUAUAGGUGGAAGUGACGCCUAGAAGGCUACGUGUCAU | – | – | 0.0088 | 0.011 |
| AGUAACAGAGGAUAUACUAUUUUAUGUGUUUGUUAUUUUAAACAUGAGGAUCACCCAUGUAGAAGGCUGAAUAA | – | – | 0.0218 | 0.0241 |
| AGUAACAGAGGAUAUACUAUUUUAUGUGUUUGUUAUUUUGAACAUGAGGAUCACCCAUGUAGAAGGCUGAAUAA | – | – | 0.025 | 0.026 |
| AGUAACAUACUCAACAUGAGGAUCACCCAUGUACUCUCUUGUAAGGAUAUACAUUCGUAUUGAUAGUAGAAGGUACCAAUUAAG | 0.0535 | 0.0574 | – | – |
| AGUACCAUGUAGAAGGGAUAUCUCAAAGAGAUAUCAGGAUAUACAUGAGGAUCACCCAUGUAAAUGUACUCCAGGAAACUGGAA | – | – | 0.0198 | 0.0553 |
| AGUAGAUCAGGAUAUACAUGAAAGAUCAAAAUGUCCAAUCUACAUGAGGAUCACCCAUGUAGAAGGGAUCUACA | – | – | 0.0171 | 0.023 |
| AGUAGGCAGUGAGGAUAUGUACUUGUAACGGUACAUGAGGAUCACCCAUGUGGUGGGAGUGGAGGACAGAAGGCACCGUUUGGG | 0.114 | 0.0666 | – | – |
| AGUAUGUUUGAGAAGGUGAAGUGGAAACAUGAGGAUCACCCAUGUAUUAGGAAGCCUGGUUUUGUCAAGGAUAUCGGGUAUACA | 0.0198 | 0.0161 | – | – |
| AGUAUUGUAGGGUAUCCAACAUGAGGAUCACCCAUGUACCAGAGAAGGACCCAGGCAUUGCUUGGGUAGGAUAUCUGCGCAUCA | – | – | 0.0184 | 0.193 |
| AGUCAUACAGGAUAUACAUGAGGAUCACCCAUGUUUAUCCUACAUGGGUGAUCCUCAUGUAGAAGGGUAUGACA | – | – | 0.0112 | 0.00945 |
| AGUCGGAGCAGAGGAUAUACAUGAGGAUCACCCAUGUAAUAAAGUGAAGACUGGAAACAGUCAAUGUAGAAGGCUGCUCCGACA | – | – | 0.0272 | 0.21 |
| AGUCGGAGCAGAGGAUAUACAUGAGGAUCACCCAUGUAAUAAAGUGAAGCCUGGAAACAGGUAAUGUAGAAGGCUGCUCCGACA | – | – | 0.011 | 0.0847 |
| AGUCGGCGAGGAUAUACAUGAGGAUCACCCAUGUGAGAGAUAAAAGUGAGUUAGACAAGUAGAAGGCGCUGACA | – | – | 0.0597 | 0.469 |
| AGUCUGCGAGGAUAUACAUGAGGAUCACCCAUGUGCGAAGAACUAGUGAGGUCGAUUGGUAGAAGGCGCGGACA | – | – | 0.297 | 0.0303 |
| AGUGCCUCGAGAGGAUAUUACAUGAGGAUCACCCAUGUAACAGAGGUGGAAACACCUCUGAAAUGUAAGAAGGCUCGAGGCACA | – | – | 0.0192 | 0.0312 |
| AGUGGGCUAGGAUAUCGAUGAACUCACAUGAGGAUCACCCAUGUGUCUUCGGUGGGCUCACGAGAAGGAGUAAGUU | – | – | 0.0176 | 0.0232 |
| AGUGUCAUCGAGAAGGCCUCAACAUGAGGAUCACCCAUGUUGAAAAGUGGGAGGAUAUCGAUGAUACAGCUACGUUUCGUAGCA | 0.00979 | 0.00498 | – | – |
| AGUGUCAUCGAGAAGGCCUCAACAUGAGGAUCACCCAUGUUGCAAAAUGGGAGGAUAUCGAUGAUACAGCUACGUUUCGUAGCA | 0.0153 | 0.00521 | – | – |
| AGUGUCAUCGAGAAGGCCUCAACAUGAGGAUCACCCAUGUUGCAAAAUGGGAGGAUAUCGCGCGUUCAAAAACGUUUCGUAGCA | 0.0423 | 0.0176 | – | – |
| AGUGUGUGGCAGGAUAUGCUAUUAAUUGGUGAAGCAGAAGGGUCUACAUGAGGAUCACCCAUGUAAGCGGUUGA | – | – | 0.0397 | 0.19 |
| AGUGUGUUAGGAUAUCGCAUAUGCUGGAGGAGGUGGAGUUACGAGAAGGAACAUGAGGAUCACCCAUGUAGGAC | – | – | 0.0282 | 0.0265 |
| AGUUAAUAUCGAGGAUAUAAGUCUAAGACAUGAGGAUCACCCAUGUGUGUCUUAGAAGGCGAUAUUAACAGCAUGUUACAUGCA | 0.0483 | 0.00807 | – | – |
| AGUUCUUGUGAAGGAUAUACGGCGGGUCGCGCAGUAGAAGGUCACAUGAGGAUCACCCAUGUCGACAAUGUGCAGUAUCGACAA | – | – | 0.135 | 0.271 |
| AGUUGGCGAGGAUAUACAUGAGGAUCACCCAUGUGAGAGAUACUAGUGAGGUCGAUUGGUAGAAGGCGCUGACA | – | – | 0.132 | 0.106 |
| AGUUUACAUGAGGAUCACCCAUGUGAGGAUAUGGUUUCGCUGGCCGUAGCCAGUGGAACCAGAAGGCGCGUGAU | – | – | 0.0876 | 0.164 |

| Sequence | apparent Kd [1] [µM] | apparent Kd [2] [µM] | apparent Kd [3] [µM] | apparent Kd [4] [µM] |
| --- | --- | --- | --- | --- |
| AGUUUCUUGUAAGGAUAUACUAGCGAUAAGCUAGUAGAAGGUACUGUCUAUUGUAUCACUAUUUUACAUGAGGAUCACCCAUGU | 0.00713 | 0.0062 | – | – |
| AUAAAACAUGAGGAUCACCCAUGUGAGGAUAUGCUAAAAUAAAAUAAAAUAAAAUAAUGCAGAAGGCACAAAUA | – | – | 0.0597 | 0.0746 |
| AUAAAUAUAGCGAUAUGAUCGAGAGAUCAUGUCGCUAAAGUUAGAAGGACAUGAGGAUCACCCAUGUAGGAUAUGGGAGUAUGA | 0.17 | 0.0628 | – | – |
| AUAAGCUCGUCAGGAUAUGCGACACUGUUUCGGCAGUGUGGUAUGAUCACAUGAGGAUCACCCAUGUAGAAGGGACGAGCUUAU | – | – | 0.00609 | 0.0117 |
| AUAAUGAGAGGAUAUACAUGAGGAUCACCCAUGUUAUUAACACGGCGAGCUCCAAUACGUAGAAGGCUCAUUUA | – | – | 0.123 | 0.0265 |
| AUAAUGUGAGGAUAUCAGUAAGAAUGCUUCGGCAUUCUUACUGAGAAGGCACAUGAGGAUCACCCAUGUGAUUA | – | – | 0.201 | 0.964 |
| AUAAUUUUAUAUUUAUUUUUAUUCAGAAGGCAUAACAUGAGGAUCACCCAUGUAAAUUAAUGUUAUGAGGAUAUGAUUUGGUUA | – | – | 0.0262 | 0.123 |
| AUACAUGAGGAUCACCCAUGUAAUUAAUUAACUAGUAAGAUCUAGGAUAUCAGCUCGAUUAGAGCUGAGAAGGAGAUCACAUGU | 0.0347 | 0.0169 | – | – |
| AUACAUGAGGAUCACCCAUGUAAUUAAUUAAUUAAUAAGAUCAAGGAUAUCAGCUCGAUUAGAGCUGAGAAGGUGAUCACAUGU | 0.417 | 0.306 | – | – |
| AUACAUGAGGAUCACCCAUGUUACAUGGCCUUGAUAGAUCGUAGAAGGAUGUUAUUAUUAAUUUCAUAGGAUAUACUAUUUAGU | – | – | 0.0951 | 0.0729 |
| AUACCACGAGGAUAUCGUCUAUAUUACAUGAGGAUCACCCAUGUUAUAUUUGUAAUGUUUCGAGAAGGCGUGUUUU | – | – | 0.0153 | 0.0133 |
| AUACCACGAGGAUAUCGUCUAUUCCACAUGAGGAUCACCCAUGUUAUCCAUGUUUCGUUUCGAGAAGGCGUGGGUU | – | – | 0.0599 | 0.0429 |
| AUACCUUAUGAGAAGGCGAUCAUGAAACAUGAUCGAGGAUAUCAUGUAAACAUGAGGAUCACCCAUGUAUGGGUAUUAUGGUAU | 0.0574 | 0.0109 | – | – |
| AUACUCAUGUAAGGAUAUGCAGCCGUUUCGGCUGCAGAAGGUACUAUAAUACAUGAGGAUCACCCAUGUCUAUAAAAUAAAGAC | 0.0606 | 0.0415 | – | – |
| AUACUCGUUGUGAGGAUAUCGUUUUCUUUACGGAUCGAGAAGGCACAUGAGGAUCACCCAUGUUUGACGUGAAU | – | – | 0.0337 | 0.162 |
| AUAGGAUGAGGUGACGUACAUGAGGAUCACCCAUGUUUGACACAGGAUAUCCCGCGACUUGGUUUGGAGAAGGGUGGCAGACAA | – | – | 0.164 | 0.119 |
| AUAGGGACCUCGCAAUGUUUACAUGAGGAUCACCCAUGUAAGAGAAGGGUCCAGUCAUCUCCUGGAUAGGAUAUCUUACCGUUA | – | – | 0.00521 | 0.00644 |
| AUAGGUUAAGGAGGAUAUAGAGGGAGACGUACACAUGAGGAUCACCCAUGUAUUUAAUUAGUUUACUAGAAGGCUUAUGAUUGU | 0.0655 | 0.101 | – | – |
| AUAUAGUCAGGAUAUCGAAGUGAGUGUUGGUGGGUAAGGUACGAGAAGGGACAUGAGGAUCACCCAUGUAGGAA | – | – | 0.0597 | 0.0441 |
| AUAUAUAGUGUGAGGAUAUGCUGGUCCUUGGAUCAGCAGAAGGCACAUGAGGAUCACCCAUGUAGUUUAUUUUG | – | – | 0.0175 | 0.077 |
| AUAUCCGAAGCAGGAUAUCGACGAGGUGUCGAGGUAGAGCGUAUUCACAUGAGGAUCACCCAUGUCGAGAAGGGCUACAGGAUA | – | – | 0.0565 | 0.0159 |
| AUAUCUCCCGAGAAGGACGUACCACAUGUUGAUCACCGAUAUAAGGAACGUAGGAUAUUGGACAUGAGGAUCACCCAUGUGGAU | 0.391 | 0.0236 | – | – |
| AUAUCUCUGUAAGGAUAUAGAUGGUGUAAGCCUCCGACAUGAGGAUCACCCAUGUUAUAUGUUGUCUAGAAGGUACAGUGUCGG | 1.11 | 0.898 | – | – |
| AUAUGACAUGAGGAUCACCCAUGUGAGGAUAUAUGCGCAGGUCCAGGGACGGCUGUGCAUAGAAGGUGCUUGGG | – | – | 0.307 | 0.268 |
| AUAUUCUAGAUAGGAUAUACUGAGGUUGAAUGGGUAGAAGGAUCGUUAGAGUGGACUACAUGAGGAUCACCCAUGUUGUUUAUU | 0.0483 | 0.0427 | – | – |
| AUCAAUCAUGUAGGAUAUGCGUGGCGAAGCUAUGCAGAAGGACAUGAGGAUCACCCAUGUCUUUCUGUCUGCGGACGGACAGGA | – | – | 0.0192 | 0.0557 |
| AUCAGCACGUGAGGAUAUGCGUCACUGCGUCAGCAGUGUGGUAAGAUCACAUGAGGAUCACCCAUGUAGAAGGCACGAGCUGAU | – | – | 0.034 | 0.46 |
